The nature of experiment [1]: Inhibition of Saccharomyces cerevisiae alpha-glucosidase using p-nitrophenyl-alpha-D-glucopyranoside as substrate preincubated for 10 mins followed by substrate addition measured after 30 mins by microplate reader analysis. The essentials: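 α-Glucosidase 0.1 U/mL and p-NPG 1.0 mM in 0.1 M potassium phosphate pH 6.7; samples in DMSO. Inhibitor preincubated with enzyme 10 min at 37 °C, substrate added, 30 min at 37 °C, stopped with 1 M Na2CO3; absorbance 405 nm with blank correction. Five concentrations, triplicate; IC50 as mean ± SEM of three independent experiments.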

The subject of experiment [2] is Mus musculus. The experiment in a line: Hypoglycemic effect in Kunming mouse model of STZ-induced diabetes assessed as reduction in fasting blood glucose level at 50 mg/kg, po measured at 3 hrs post dose by glucometry analysis relative to control. The format is functional. More on the design: scale not given: the % may be the effect or the level left. The essentials: (§1)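 STZ-diabetic Kunming mice (single i.p. streptozotocin 100 mg/kg in citrate buffer pH 4.5, fasting; glucose checked day 7), fasted, dosed orally in 0.5 % CMC–Na with vehicle-only controls. Tail-vein glucometer readings at 0, 1.5, 3, 5, 7 and 9 h post-dose; percent change relative to vehicle group. n = 6; mean ± SEM, one-way ANOVA with post-hoc test.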

Experiment [3] concerns Mus musculus. The experiment in a line: Hypoglycemic effect in Kunming mouse model of STZ-induced diabetes assessed as reduction in fasting blood glucose level at 100 mg/kg, po measured at 5 hrs post dose by glucometry analysis relative to control. The format is functional. More on the design: scale not given: the % may be the effect or the level left. The method, boiled down: as §1

Experiment [4] concerns Mus musculus. The experiment in a line: Antihyperglycemic effect in Kunming mouse model of STZ-induced diabetes assessed as reduction in postprandial blood glucose level at 50 and 100 mg/kg, po administered 30 mins before sucrose challenge measured after 30 to 90 mins by oral sucrose tolerance test. The format is functional, organism-based. The essentials:
(§2)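 Diabetes induced in Kunming mice (4–6 weeks) by single i.p. streptozotocin 100 mg/kg in citrate buffer pH 4.5 under fasting, glucose checked on day 7. Fasted mice dosed orally in 0.5 % CMC–Na (vehicle controls), then sucrose 3 g/kg orally after 30 min; tail-vein glucometer readings at 0–3.0 h post-load. n = 6; mean ± SEM, one-way ANOVA with post-hoc test.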

For experiment [5], the system named is Mus musculus. The experiment in a line: Hypoglycemic effect in Kunming mouse model of STZ-induced diabetes assessed as reduction in fasting blood glucose level at 50 mg/kg, po measured at 9 hrs post dose by glucometry analysis relative to control. The format is functional. More on the design: scale not given: the % may be the effect or the level left. The method, boiled down: as §1

For experiment [6], the system named is Mus musculus. The experiment in a line: Hypoglycemic effect in Kunming mouse assessed as reduction in fasting blood glucose level at 25 to 100 mg/kg, po measured at 1.5 to 9 hrs post dose by glucometry analysis. The format is functional, organism-based. The method, boiled down:
(§3)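 Fasted normal Kunming mice (4–6 weeks) given single oral dose suspended in 0.5 % CMC–Na; control group received vehicle only. Tail-vein glucose measured by glucometer at 0, 1.5, 3, 5, 7 and 9 h after administration. Six mice per group; mean ± SEM, one-way ANOVA followed by Tukey's or Dunnett's test versus control.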

For experiment [7], the system named is Mus musculus. The experiment in a line: Hypoglycemic effect in Kunming mouse model of STZ-induced diabetes assessed as reduction in fasting blood glucose level at 50 mg/kg, po measured at 5 hrs post dose by glucometry analysis relative to control. The format is functional. More on the design: scale not given: the % may be the effect or the level left. The method, boiled down:
as §1

Experiment [8] has as its system Mus musculus. The experiment in a line: Hypoglycemic effect in Kunming mouse model of STZ-induced diabetes assessed as reduction in fasting blood glucose level at 100 mg/kg, po measured at 7 hrs post dose by glucometry analysis relative to control. The format is functional. More on the design: scale not given: the % may be the effect or the level left. The method, boiled down: as §1

Experiment [9] in a line: Competitive inhibition of Saccharomyces cerevisiae alpha-glucosidase using p-nitrophenyl-alpha-D-glucopyranoside as substrate by Lineweaver-Burk plot analysis. The essentials: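 Enzyme kinetics run with rising concentrations of 4-nitrophenyl α-D-glucopyranoside and of inhibitor; mode of inhibition assigned from Lineweaver–Burk plots under Michaelis–Menten kinetics.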

Experiment [10] relates to Mus musculus. The experiment in a line: Hypoglycemic effect in Kunming mouse model of STZ-induced diabetes assessed as reduction in fasting blood glucose level at 100 mg/kg, po measured at 3 hrs post dose by glucometry analysis relative to control. The format is functional. More on the design: scale not given: the % may be the effect or the level left. The essentials: as §1

Experiment [11] relates to Mus musculus. The experiment in a line: Hypoglycemic effect in Kunming mouse model of STZ-induced diabetes assessed as reduction in fasting blood glucose level at 50 mg/kg, po measured at 1.5 hrs post dose by glucometry analysis relative to control. The format is functional. More on the design: scale not given: the % may be the effect or the level left. The method, boiled down:
as §1

In experiment [12] the test system is Mus musculus. The experiment in a line: Hypoglycemic effect in Kunming mouse model of STZ-induced diabetes assessed as reduction in fasting blood glucose level at 100 mg/kg, po measured at 1.5 hrs post dose by glucometry analysis relative to control. The format is functional. More on the design: scale not given: the % may be the effect or the level left. The essentials: as §1

Experiment [13] has as its system Mus musculus. The experiment in a line: Hypoglycemic effect in Kunming mouse model of STZ-induced diabetes assessed as reduction in fasting blood glucose level at 100 mg/kg, po measured at 9 hrs post dose by glucometry analysis relative to control. The format is functional. More on the design: scale not given: the % may be the effect or the level left. The method, boiled down:
as §1

Experiment [14] relates to Mus musculus. The experiment in a line: Antihyperglycemic effect in Kunming mouse model of STZ-induced diabetes assessed as reduction in postprandial blood glucose level at 25 mg/kg, po administered 30 mins before sucrose challenge measured after 30 to 90 mins by oral sucrose tolerance test. The format is functional, organism-based. The essentials: as §2
The test system of experiment [15] is Mus musculus. The experiment in a line: Hypoglycemic effect in Kunming mouse model of STZ-induced diabetes assessed as reduction in fasting blood glucose level at 50 mg/kg, po measured at 7 hrs post dose by glucometry analysis relative to control. The format is functional. More on the design: scale not given: the % may be the effect or the level left. The method, boiled down:
as §1

For experiment [16], the system named is Mus musculus. The experiment in a line: Antihyperglycemic effect in Kunming mouse assessed as reduction in postprandial blood glucose level at 50 and 100 mg/kg, po administered 30 mins before sucrose challenge measured after 30 to 90 mins by oral sucrose tolerance test. The format is functional, organism-based. The essentials: (§4)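 Male/female unspecified Kunming mice, 4–6 weeks old, fasted. Oral dosing suspended in 0.5 % CMC–Na (controls given vehicle alone); sucrose 3 g/kg orally 30 min later. Six mice per group; mean ± SEM, one-way ANOVA with Tukey's or Dunnett's test.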

The subject of experiment [17] is Mus musculus. The experiment in a line: Antihyperglycemic effect in Kunming mouse assessed as reduction in postprandial blood glucose level at 25 mg/kg, po administered 30 mins before sucrose challenge measured after 30 to 90 mins by oral sucrose tolerance test. The format is functional, organism-based. The method, boiled down:
as §4

In experiment [18] the test system is Mus musculus. The experiment in a line: Hypoglycemic effect in Kunming mouse assessed as reduction in fasting blood glucose level at 10 mg/kg, po measured at 1.5 to 9 hrs post dose by glucometry analysis. The format is functional, organism-based. The method, boiled down:
as §3

Experiment [19] concerns Mus musculus. The experiment in a line: Hypoglycemic effect in Kunming mouse model of STZ-induced diabetes assessed as reduction in fasting blood glucose level at 10 mg/kg, po measured at 1.5 to 9 hrs post dose by glucometry analysis. The format is functional, organism-based. The essentials:
as §1

This passage reports IC50, Activity and Ki results from ChEMBL document CHEMBL3769387, “α-Glucosidase inhibition and antihyperglycemic activity of flavonoids from Ampelopsis grossedentata and the flavonoid derivatives” (Bioorg Med Chem, 2016).

The source made the active and inactive calls. No cut-off for these calls is given here.

On to `O=c1c(O)c(-c2cc(O)c(OCCOCCOCCOCCO)c(O)c2)oc2cc(O)cc(O)c12`, for which the IC50 (as a rule, the concentration at which inhibition is half-maximal) in experiment [1] stood at 463 µM.
On the same count and under the same terms, then `O=c1c(O)c(-c2cc(O)c(OCCO)c(O)c2)oc2cc(O)cc(O)c12`, with 84.5 µM; and `O=c1c(O)c(-c2cc(O)c(OCCOCCO)c(O)c2)oc2cc(O)cc(O)c12`, with 43.8 µM.
As for `C[C@@H]1O[C@@H](Oc2c(-c3cc(O)c(O)c(O)c3)oc3cc(O)cc(O)c3c2=O)[C@H](O)[C@H](O)[C@H]1O`, the IC50 in experiment [1] is 838 µM.
`O=c1c(O)c(-c2cc(O)c(O)c(O)c2)oc2cc(O)cc(O)c12` [MYRICETIN] returned a half-maximal inhibitory concentration (IC50) in experiment [1] of 319 µM.
Regarding `Cc1ccc(S(=O)(=O)N(CCO)CCOc2c(O)cc(-c3oc4cc(O)cc(O)c4c(=O)c3O)cc2O)cc1`, the Activity came to 35.9% in the experiment on Mus musculus [2]; 60% in the experiment with Mus musculus [3]; 61.5% in the experiment with Mus musculus [5]; 47.3% with Mus musculus [7]; 65.4% in the experiment on Mus musculus [8]; 45.1% with Mus musculus [10]. Also, the Activity came to 27.8% in the experiment on Mus musculus [11], 37% with Mus musculus [12], 67.3% with Mus musculus [13] and 59.6% with Mus musculus [15]. Moreover, the outcome with Mus musculus [4] and in the experiment on Mus musculus [16] was Active. Besides, the outcome in the experiment with Mus musculus [6], in the experiment with Mus musculus [14] and with Mus musculus [17] was inactive. This molecule also came in with an IC50 in [1] of 9.3 µM. The affinity in [9] corresponds to a Ki of 10.3 µM.
For `O=c1c(O)c(-c2cc(O)c(OCCN(CCO)c3ccccc3)c(O)c2)oc2cc(O)cc(O)c12`, in experiment [1], the IC50 was 41.1 µM.
Still for that read-out and setting: then `C[C@@H]1O[C@@H](O[C@@H]2[C@@H](O)[C@H](O)[C@H](O[C@H]3[C@H](O)[C@@H](O)C(O)O[C@@H]3CO)O[C@H]2CO)[C@@H](O)[C@H](O)[C@H]1N[C@H]1C=C(CO)[C@@H](O)[C@H](O)[C@H]1O` (stereo partly drawn), with 720 µM; and `O=C1c2c(O)cc(O)cc2O[C@H](c2cc(O)c(O)c(O)c2)[C@H]1O` [AMPELOPSIN], with 634 µM.
Turning to `O=c1c(O)c(-c2cc(O)c(OCCOCCOCCO)c(O)c2)oc2cc(O)cc(O)c12`, the IC50 in [1] was determined as 233 µM.
With `COc1ccc(Cl)cc1C(=O)NCCc1ccc(S(=O)(=O)NC(=O)NC2CCCCC2)cc1`, the result in the experiment on Mus musculus [18] and in the experiment on Mus musculus [19] was Active.
